The values below come from ChEMBL document CHEMBL1121666, “Synthesis and serotonin-like activity of 2-amino-5,8-dimethoxy-6-methyl-1,2-dihydronaphthalene” (J Med Chem, 1981).

For data set [1], the system named is Rattus norvegicus. The experiment in a line: Compound was evaluated for the incidence of serotonin syndrome […] by intraperitoneal administration at the dose 2 mg/kg; 0/3. The data set is classed as functional. A digest of the protocol: (§1)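 Male Sprague–Dawley rats (200–300 g) were given the racemic hydrochloride salts intraperitoneally at 1–16 mg/kg, following the Sloviter protocol. A rat was scored positive only when forepaw padding, splayed hindlimbs, and head weaving or tremor were all present. Incidence is reported as responders/rats dosed, with […] rats per dose.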

Data set [2] can be described thus: Acid dissociation constant was determined. The format is ADME.
The test system of data set [3] is Rattus norvegicus. Briefly: Compound was evaluated for the incidence of serotonin syndrome […] by intraperitoneal administration at the dose 16 mg/kg; 2/3. The data set is classed as functional. A digest of the protocol: as §1
The subject of data set [4] is Rattus norvegicus. Briefly: Compound was evaluated for the incidence of serotonin syndrome […] by intraperitoneal administration at the dose 4 mg/kg; 1/3. The format is functional. A digest of the protocol: as §1
In data set [5] the test system is Rattus norvegicus. The experiment in a line: Compound was evaluated for the incidence of serotonin syndrome […] by intraperitoneal administration at the dose 8 mg/kg; 0/3. The data set is classed as functional. A digest of the protocol:
as §1

The test system of data set [6] is Rattus norvegicus. The experiment in a line: Compound was evaluated for the incidence of serotonin syndrome […] by intraperitoneal administration at the dose 4 mg/kg; 0/8. The data set is classed as functional.
Data set [7] relates to Rattus norvegicus. The experiment in a line: Compound was evaluated for the incidence of serotonin syndrome […] by intraperitoneal administration at the dose 16 mg/kg; 3/3. The data set is classed as functional. A digest of the protocol:
as §1

Data set [8] deals with Rattus norvegicus. The experiment in a line: Compound was evaluated for the incidence of serotonin syndrome […] by intraperitoneal administration at the dose 8 mg/kg; 3/8. The data set is classed as functional.

The pKa is the negative logarithm of the acid dissociation constant. Low readings indicate a group that gives up its proton readily, high ones a group that holds its proton tightly. In the case of `COc1cc(C)c(OC)c2c1CC(N)C=C2.Cl` (stereo not given), the Incidence in data set [1] is on record as 0; in data set [3], 2; in data set [4], 1; in data set [5], 0. The same molecule displayed a pKa in data set [2] of 8.93.

For the molecule `COc1cc(C)c(OC)c2c1CC(N)CC2.Cl` (stereo not given), the Incidence in data set [1] was 0; in data set [6] it was 0; in data set [7], 3; in data set [8], 3.

The molecule `COc1cc(C2CC2N)c(OC)cc1C` (stereo not given) came in with a pKa in data set [2] of 8.11.
